Screens (PubChem BioAssay)
Compounds with a hit are over-represented: about 4.3% of the library has one in this group of screens.
NF-kB expr up: compounds increasing NF-kB expression in human neuronal cells. fold change at 12.5 µM. NF-kB reporter expression; hits give high values. actives 1.6% (n = 190,000). AID 1239; in the data active = fold change above about 3.3
APP 5'UTR act: APP 5'UTR luciferase reporter activation; SH-SY5Y APP 5'UTR luciferase reporter, luminescence; zero percent = DMSO vehicle wells; activation, % at 2 µM; actives 1% (n = 190,000); AID 1276;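 active = activation above a set limit, based on mean plus 3 SD of controls, cut at about 140% in these data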
STAT1 activator: activators of IFN-gamma induced STAT1 signaling; actives 2.6% (n = 200,000); activation (% of control), % at 5.5 µM; NIH 3T3 STAT1-luciferase reporter, luminescence; 100% = IFN-gamma alone, no compound; AID 932;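 active = activation above the screen-wide mean activation plus 3 SD, cut at about 130% in these data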;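 note: raw ratio to IFN-gamma control signal so 100% means no change and 0% no light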
FLuc inhib CS: counter-screen for luciferase assay inhibitors: firefly luciferase inhibition; P08659; ATPLite firefly luciferase biochemical luminescence, 10 min; inhibition, % at 10 µM; actives 1.5% (n = 200,000);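 active = inhibition above about 50% when tested at 10 µM, limit read from the data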
Target sequence (P08659 whole entry, looked up): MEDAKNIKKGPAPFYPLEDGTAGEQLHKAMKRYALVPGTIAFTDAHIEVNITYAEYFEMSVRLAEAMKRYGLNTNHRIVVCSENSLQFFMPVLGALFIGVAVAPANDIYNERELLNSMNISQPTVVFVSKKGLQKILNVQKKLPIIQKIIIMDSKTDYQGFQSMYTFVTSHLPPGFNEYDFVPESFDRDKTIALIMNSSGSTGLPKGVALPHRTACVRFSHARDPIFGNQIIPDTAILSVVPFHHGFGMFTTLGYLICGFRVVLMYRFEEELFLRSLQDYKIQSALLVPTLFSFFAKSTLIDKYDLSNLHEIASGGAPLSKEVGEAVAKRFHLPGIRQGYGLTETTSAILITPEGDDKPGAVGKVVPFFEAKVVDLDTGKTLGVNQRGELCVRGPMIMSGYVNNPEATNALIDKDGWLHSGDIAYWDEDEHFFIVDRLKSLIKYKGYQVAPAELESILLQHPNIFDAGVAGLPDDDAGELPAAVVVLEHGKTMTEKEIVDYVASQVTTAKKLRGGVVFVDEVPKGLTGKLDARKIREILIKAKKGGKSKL
FLuc stim CS: affects firefly luciferase, flagging false hits in luciferase stimulation screens; P08659; ATPlite luciferase biochemical, luminescence, 10 min; 0 = ATP-free wells, 1 = DMSO control; activation factor at 10 µM; 200,000 tested, under 10 active;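 active = luciferase activation factor, scaled between plate controls, of at least 2 with compound at 10 µM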
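Assay system – cell-free luciferase reagent · Medium – PBS-based ATP solution · Dosing – test compounds dosed from 2 mM stocks in 100% DMSO · Timing – 10 min, room temperature · Technique – light output (luminescence) · Measure – luminescence gain marking luciferase activators · Controls – No-ATP low control, compound-free enzyme-plus-ATP high control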
sdo1 growth: sdo1-depleted yeast growth rescue; AID 817; z-score at 10 µM; S. cerevisiae sdo1-depleted JHY4D growth rescue, OD600 30 h; hits give high values; pdr5 snq2 efflux-pump mutant strain; actives 0.21% (n = 140,000);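 active = z-score above 3 at both the 24 hr and the 30 hr optical density reads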;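 note: z-score against mean and SD of all compound wells on the same plate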
* hit, by the source's call; x = no result shown.

SMILES | NF-kB expr up | APP 5'UTR act | STAT1 activator | FLuc inhib CS | FLuc stim CS | sdo1 growth
COc1ccccc1Nc1ncnc2c1cnn2-c1cccc(C)c1 | 1.85 | 12.0 | 120.6 | 3.0 | 1 | -0.15
Cc1cccc(OCC(=O)Nc2ccc3c(c2)OCCO3)c1 | 1.62 | 106.9 | 103.9 | 53.6* | 0.5 | -1.24
CCOc1nc(C)ccc1-c1noc(-c2ccccn2)n1 | 1.42 | 16.3 | 112.6 | 4.7 | 1 | 0.44
CC1CC(C)(C)NC(=S)N1CCCC(=O)Nc1ccc2c(c1)OCCO2 (stereo unspecified) | 1.24 | 61.5 | 137.1* | 3.9 | 1 | x
O=C(O)CSc1cccc[n+]1[O-] | 1.02 | -2.2 | 96.5 | -4.4 | 1 | 0.1
Cc1ccc(/C(N)=N/OC(=O)Cc2ccccc2)cc1 | 2.38 | 53.1 | 132.9* | 19.5 | 0.8 | -1.93
Cn1c(=O)n(C)c2cc(NC(=O)c3cc4ccccc4o3)ccc21 | 0.63 | 21.4 | 99.6 | 4.2 | 1 | 0.05
O=[N+]([O-])c1cc(/C=N/N/C(=N/c2ccccn2)c2ccccn2)ccc1O | 1.45 | 43.8 | 119.9 | 0.8 | 1 | x
O=C(Nc1cccnc1)c1cc(-c2ccccc2)on1 | 1.17 | 17.3 | 106.4 | 65.4* | 0.3 | -0.58
NC(N)=N/N=C/c1ccc(OCc2ccccc2)cc1 | 1.74 | 52.2 | 86.8 | -2.0 | 1 | -1.53
N/C(=N\NC(=O)c1ccc(F)cc1)c1cc2ccccc2oc1=O | 1.05 | 8.6 | 98.8 | 3.5 | 1 | x
Cc1cccc(C)c1NC(=O)Nc1ccc2c(c1)OCO2 | 1.21 | 28.8 | 111.2 | -0.7 | 1 | x
CCOC(=O)N/N=C/C(Cl)=C/c1ccccc1 | 2.05 | 25.3 | 122.8 | 27.4 | 0.7 | x
COc1ccc(C(=O)Nc2ccc(C)cn2)c(OC)c1 | 1.2 | 23.6 | 28.7 | 94.9* | 0.1 | -0.54
C/C(=N\OC(=O)c1ccc(Cl)cc1)c1sc(-c2ccccc2)nc1C | 4.43* | -1.1 | 112.1 | -12.3 | 1.1 | -0.09
CCCc1nnc(SCC(=O)N2C(C)CCCC2C)n1CC1CCCO1 (stereo unspecified) | 1.45 | -6.6 | 111.2 | -9.3 | 1.1 | -0.23
Cn1ccs/c1=N\C(=O)Nc1ccccc1 | 2.6 | 66.2 | 141.4* | 35.4 | 0.6 | x
Cc1ccc(NC(=O)CCCN2C(=S)NC(C)(C)CC2C)cc1 (stereo unspecified) | 0.97 | 23.4 | 97.7 | -3.6 | 1 | x
Cc1cc(NC(=O)c2ccc3c(c2)OCCO3)no1 | 3.97* | 105.8 | 93.2 | 93.3* | 0.1 | 1.47
Cc1ccccc1OCC(=O)Nc1cccc(C(=O)O)c1 | 8.97* | -68.3 | 11.7 | 59.3* | 0.4 | x
Cc1cccc(/C(N)=N/OC(=O)Cc2cccs2)c1 | 2.69 | 41.1 | 131.9* | 19.4 | 0.8 | 0.58
COc1cccc(-c2cc(C(=O)Nc3cccnc3)no2)c1 | 4.9* | -16.7 | 132.5* | 63.5* | 0.4 | -0.98
CCOC(=O)c1cnc(SCC(=O)c2ccc(Cl)cc2)nc1N | 1.21 | 10.6 | 98.2 | -8.2 | 1.1 | -0.82
COc1ccc(Nc2nc(C)c(-c3ccccc3)s2)cc1 | 2.52 | 81.6 | 155.8* | 11.5 | 0.9 | -1.62
O=Nc1ccc(NOC(=O)c2ccc(Br)cc2)cc1 | 1.07 | 5.3 | 98.3 | 86.8* | 0.1 | -0.17
SMILES | NF-kB expr up | APP 5'UTR act | STAT1 activator | FLuc inhib CS | FLuc stim CS | sdo1 growth
O=C(Nc1cccc2ccccc12)c1ccc(OC(=S)N2CCOCC2)cc1 | 2.28 | 57.2 | 100.3 | -6.1 | 1.1 | -1.07
CC(NCC(c1ccco1)N1CCCCC1)C(=O)NC1CCCC1 (stereo unspecified) | 1.21 | -7.4 | 95.9 | 74.5* | 0.3 | x
O=C(Cc1ccccc1)NCCC1=CCCCC1 | 1.19 | -27.9 | 102.5 | -4.7 | 1 | 1.4
CN(C)c1ccc(/C=N/NC(=O)c2nonc2N)cc1[N+](=O)[O-] | 1.01 | -11.7 | 133.3* | 16.2 | 0.8 | x
Clc1nc2ccccc2cc1-c1nnn(-c2ccccc2)n1 | 5.04* | 112.2 | 132.9* | 19.8 | 0.8 | x
CC(=O)N(Cc1nc2sc(C)c(C)c2c(=O)[nH]1)C1CCCC1 | 0.91 | 26.7 | 93.6 | -4.3 | 1 | x
O=C(Nc1ccccc1C(=O)NCc1cccnc1)c1cccc([N+](=O)[O-])c1 | 1.12 | -5.5 | 106.6 | -1.0 | 1 | x
CC(C)(C)C(=O)Nc1sc2c(c1C(=O)Nc1ccccn1)CCCC2 | 1.09 | -16.0 | 103.2 | -3.7 | 1 | x
COc1ccc(/C=C/C(=O)N(C)C2CCCCC2)cc1Br | 1.42 | 29.2 | 118.5 | 1.0 | 1 | x
CCN(CC)C(=O)Oc1ccc2c(=O)c(-c3ccc(OC)cc3)c(C)oc2c1 | 0.9 | 5.3 | 106.7 | -7.0 | 1.1 | -2.05
CCOc1c(Br)ccc2c1sc1nc[nH]c(=O)c12 | 1.18 | -5.6 | 103.8 | -10.9 | 1.1 | -1.9
Cc1ccccc1C(=O)Nc1ccc2c(c1)OCO2 | 4.77* | 177.2* | 106.8 | 74.1* | 0.3 | -0.41
Cc1ccc2nc(Cc3ccc(N)cc3)oc2c1 | 2.21 | 37.0 | 121.6 | 3.6 | 1 | -0.06
COc1ccc(-c2nc3ccccc3nc2-c2ccccc2)cc1 | 0.87 | 7.0 | 95.8 | -4.5 | 1 | x
Cc1nc2ccccc2c2oc(C(=O)N3CCc4ccccc43)cc12 | 0.81 | 10.0 | 110.2 | -5.7 | 1.1 | x
O=C(O)c1ccc(Oc2cccc([N+](=O)[O-])c2)cc1C(=O)O | 4.28* | 1.8 | 99.4 | -2.6 | 1 | 0.84
Cc1cccc(/C=N\Nc2cn[nH]c(=O)c2Cl)c1 | 1.45 | 19.3 | 108.5 | 5.5 | 0.9 | -0.37
CN(C)c1ccc(NC(=S)NC(=O)/C=C/c2ccc(Cl)cc2)cc1 | 1.75 | 68.9 | 142.1* | 2.1 | 1 | -0.5
COCCn1c(C)cc(C2=NNC(=NC3CC3)SC2)c1C | 0.17 | -87.7 | 10.3 | 95.8* | 0 | x
CCOc1ccc(-c2nc(-c3cccs3)c(CC(=O)O)s2)cc1OC | 1.71 | -7.5 | 112.5 | 68.5* | 0.3 | x
Cc1ccc(OC(=O)c2ccc(S(=O)(=O)N(C)C)cc2)c(-n2nc3ccccc3n2)c1 | 4.48* | 84.7 | 114.5 | -0.8 | 1 | -1.02
CCOc1ccc(NC(C(=O)Nc2cccc(C(C)=O)c2)c2ccccc2)cc1 (stereo unspecified) | 0.85 | -4.6 | 97.4 | -6.8 | 1.1 | -0.47
O=C(Cn1cnc2ccccc2c1=O)c1ccc2c(c1)OCCO2 | 3.65* | 150.6* | 136.8* | 37.1 | 0.6 | -1.16
COc1ccc2[nH]c(=O)c(NC(N)=S)nc2c1 | 0.76 | 8.7 | 99.0 | 6.0 | 0.9 | -0.23
Cc1ccc(S(=O)(=O)c2c(C)nn(C(C)(C)C)c2OC(=O)c2ccc(Br)o2)cc1 | 0.86 | -7.5 | 110.2 | -1.3 | 1 | -1.05
Cn1cccc1-c1cc(C(=O)N/N=C/c2cccc(O)c2)[nH]n1 | 1.75 | 15.5 | 113.9 | 19.5 | 0.8 | x
Cc1ccc(OC(=O)Nc2ccccc2)cc1 | 0.98 | 27.3 | 144.0* | 51.0* | 0.5 | x
O=C(c1ccc(S(=O)(=O)c2ccc(Cl)cc2)cc1)N1CCOCC1 | 1.05 | 1.7 | 97.3 | -8.1 | 1.1 | x
COC(=O)C(=Cc1ccc(OCc2ccc([N+](=O)[O-])cc2)c(OC)c1)C(=O)OC | 4.4* | 17.3 | 122.4 | -0.8 | 1 | -0.14
CCOC(=O)c1c(C)[nH]c(N=Nc2ccccc2)c1C | 3.47* | 62.7 | 127.4 | -0.7 | 1 | -0.9
